Calls of active or inactive are those of the source. The rule behind the calls is not given here.
Tests used:
[1] = target: STE20-like serine/threonine-protein kinase (Homo sapiens, UniProt Q9H2G2); assay: Inhibition of SLK in human HeLa cells lysate at 2 uM pre incubated for 15 mins followed by ATP acyl phosphate probe addition and measured after 10 mins by LC-MS/MS analysis relative to control; type: subcellular; conditions: time 25.0 min
[2] = target: Serine/threonine-protein kinase/endoribonuclease IRE1 (Homo sapiens, UniProt O75460); assay: Inhibition of IRE1 in human HeLa cells lysate at 2 uM pre incubated for 15 mins followed by ADP acyl phosphate probe addition and measured after 10 mins by LC-MS/MS analysis relative to control; type: subcellular; conditions: time 25.0 min
[3] = Inhibition of MAP3K2/3 in human HeLa cells lysate at 2 uM pre incubated for 15 mins followed by ATP acyl phosphate probe addition and measured after 10 mins by LC-MS/MS analysis relative to control; conditions: 25 min, condition cancer
[4] = target: T1, Serine/threonine-protein kinase Chk1 (Homo sapiens) (UniProt O14757); assay: Inhibition of CHK1 K2 site in human HeLa cells lysate at 2 uM pre incubated for 15 mins followed by ATP acyl phosphate probe addition and measured after 10 mins by LC-MS/MS analysis relative to control; type: subcellular; conditions: time 25.0 min
T1 sequence (whole entry): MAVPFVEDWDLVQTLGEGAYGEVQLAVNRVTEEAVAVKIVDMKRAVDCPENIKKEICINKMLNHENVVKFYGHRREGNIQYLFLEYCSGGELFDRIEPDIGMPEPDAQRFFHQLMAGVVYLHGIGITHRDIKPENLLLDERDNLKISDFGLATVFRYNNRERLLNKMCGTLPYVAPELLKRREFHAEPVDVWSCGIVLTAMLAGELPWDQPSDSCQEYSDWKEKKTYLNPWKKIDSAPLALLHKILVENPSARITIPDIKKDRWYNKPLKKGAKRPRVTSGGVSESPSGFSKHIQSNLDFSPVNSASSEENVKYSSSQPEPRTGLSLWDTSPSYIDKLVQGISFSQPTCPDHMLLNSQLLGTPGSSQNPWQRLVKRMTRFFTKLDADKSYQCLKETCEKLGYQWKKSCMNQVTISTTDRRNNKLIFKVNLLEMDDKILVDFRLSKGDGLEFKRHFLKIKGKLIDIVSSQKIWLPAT
How it was run: (§1)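 KiNativ profiling in HeLa lysate (5 mg/mL total protein). Lysate incubated 15 min with inhibitor at 50, 10, 2, 0.8 or 0 μM. ATP or ADP acylphosphate probe then added (5 μM final) and reacted 10 min. Reaction stopped with urea and analysed by targeted MS, using up to four fragment ions per kinase peptide-probe conjugate. % inhibition taken against untreated lysate. Run in duplicate.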

[5] = target: Ribosomal protein S6 kinase alpha-3 (Homo sapiens, UniProt P51812); assay: Inhibition of RSK2 domain 2 in human HeLa cells lysate at 50 uM pre incubated for 15 mins followed by ADP acyl phosphate probe addition and measured after 10 mins by LC-MS/MS analysis relative to control; type: subcellular; conditions: time 25.0 min
[6] = target: T2, Cyclin-dependent kinase 9 (Homo sapiens, UniProt P50750); assay: Inhibition of CDK9 in human HeLa cells lysate at 2 uM pre incubated for 15 mins followed by ADP acyl phosphate probe addition and measured after 10 mins by LC-MS/MS analysis relative to control; type: subcellular; conditions: time 25.0 min; how it was run: as §1
[7] = target: Calcium/calmodulin-dependent protein kinase type 1D (Homo sapiens, UniProt Q8IU85); assay: Inhibition of CAMK1d in human HeLa cells lysate at 50 uM pre incubated for 15 mins followed by ADP acyl phosphate probe addition and measured after 10 mins by LC-MS/MS analysis relative to control; type: subcellular; conditions: time 25.0 min
How it was run: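 KiNativ-type profiling in HeLa lysate (5 mg/mL total protein). Lysate preincubated 15 min with inhibitor at 50, 10, 2, 0.8 or 0 μM, then ATP or ADP acylphosphate probe added (5 μM final) for 10 min. Reaction stopped with urea and analysed by targeted MS, using up to four fragment ions per kinase peptide-probe conjugate. % inhibition calculated against untreated lysate. Duplicate reactions.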

[8] = target: ALK tyrosine kinase receptor (Homo sapiens) (UniProt Q9UM73); assay: Inhibition of ALK (unknown origin) assessed as remaining activity at 10 uM by ATP-competition binding assay relative to control
[9] = target: T2, Cyclin-dependent kinase 9; assay: Inhibition of CDK9 in human HeLa cells lysate pre incubated for 15 mins followed by ATP acyl phosphate probe addition and measured after 10 mins by LC-MS/MS analysis; type: subcellular; how it was run: as §1
AMPK alpha1/alpha2 = AMPK alpha1/alpha2 (Homo sapiens, UniProt P54646+Q13131); assay: Inhibition of AMPKalpha1/2 in human HeLa cells lysate at 2 uM pre incubated for 15 mins followed by ATP acyl phosphate probe addition and measured after 10 mins by LC-MS/MS analysis relative to control; type: subcellular; conditions: time 25.0 min
How it was run: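 HeLa cell lysates (5 mg/mL total protein) were preincubated with inhibitor at 0, 0.8, 2, 10 or 50 μM for 15 min. ATP or ADP acylphosphate probe was then added (5 μM final) for 10 min, and reactions were stopped with urea. Up to four fragment ions per kinase probe-peptide were quantified by targeted MS. % inhibition was taken relative to untreated lysate. Run in duplicate.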

[10] = target: Cyclin-dependent kinase 11B (Homo sapiens, UniProt P21127); assay: Inhibition of PITSLRE in human HeLa cells lysate at 10 uM pre incubated for 15 mins followed by ATP acyl phosphate probe addition and measured after 10 mins by LC-MS/MS analysis relative to control; type: subcellular; conditions: time 25.0 min
[11] = Inhibition of NEK6/7 in human HeLa cells lysate at 10 uM pre incubated for 15 mins followed by ATP acyl phosphate probe addition and measured after 10 mins by LC-MS/MS analysis relative to control; conditions: 25 min, condition cancer
[12] = target: Serine/threonine-protein kinase LATS1 (Homo sapiens, UniProt O95835); assay: Inhibition of LATS1 in human HeLa cells lysate pre incubated for 15 mins followed by ATP acyl phosphate probe addition and measured after 10 mins by LC-MS/MS analysis; type: subcellular
[13] = Inhibition of CK1g1/g2/g3 in human HeLa cells lysate at 2 uM pre incubated for 15 mins followed by ADP acyl phosphate probe addition and measured after 10 mins by LC-MS/MS analysis relative to control; conditions: 25 min, condition cancer
Lewis lung carcinoma = assay: Antitumor activity against mouse LL2 cells allografted in C57Bl/6 mouse assessed as decrease in BrdU incorporation in cell nuclei in tumor at 50 mg/kg, ip by fluorescence microscopic analysis; type: functional, organism-based
How it was run: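 HeLa or LL/2 tumor sections from treated and control xenograft mice were stained with anti-BrdU antibody and DAPI and imaged by fluorescence microscopy. n = 6 mice, 9 slices.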

[14] = target: Tyrosine-protein kinase CSK (Homo sapiens, UniProt P41240); assay: Inhibition of CSK in human HeLa cells lysate at 50 uM pre incubated for 15 mins followed by ATP acyl phosphate probe addition and measured after 10 mins by LC-MS/MS analysis relative to control; type: subcellular; conditions: time 25.0 min
[15] = target: Serine/threonine-protein kinase PRP4 homolog (Homo sapiens, UniProt Q13523); assay: Inhibition of PRP4 in human HeLa cells lysate pre incubated for 15 mins followed by ATP acyl phosphate probe addition and measured after 10 mins by LC-MS/MS analysis; type: subcellular
[16] = target: Tyrosine-protein kinase Fer (Homo sapiens, UniProt P16591); assay: Inhibition of FER in human HeLa cells lysate pre incubated for 15 mins followed by ATP acyl phosphate probe addition and measured after 10 mins by LC-MS/MS analysis; type: subcellular

T2 sequence (P50750 whole entry): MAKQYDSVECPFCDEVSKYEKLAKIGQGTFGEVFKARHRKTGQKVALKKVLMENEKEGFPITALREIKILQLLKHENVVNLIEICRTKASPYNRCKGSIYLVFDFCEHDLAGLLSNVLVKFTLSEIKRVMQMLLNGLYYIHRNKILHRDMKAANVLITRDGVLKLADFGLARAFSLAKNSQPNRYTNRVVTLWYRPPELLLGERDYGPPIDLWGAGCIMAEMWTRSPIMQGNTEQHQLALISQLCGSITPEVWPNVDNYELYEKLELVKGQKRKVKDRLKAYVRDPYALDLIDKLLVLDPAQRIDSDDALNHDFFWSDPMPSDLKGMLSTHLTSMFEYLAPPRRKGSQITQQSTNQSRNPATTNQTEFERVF
Sequence of Cyclin-dependent kinase 11B (P21127 whole entry): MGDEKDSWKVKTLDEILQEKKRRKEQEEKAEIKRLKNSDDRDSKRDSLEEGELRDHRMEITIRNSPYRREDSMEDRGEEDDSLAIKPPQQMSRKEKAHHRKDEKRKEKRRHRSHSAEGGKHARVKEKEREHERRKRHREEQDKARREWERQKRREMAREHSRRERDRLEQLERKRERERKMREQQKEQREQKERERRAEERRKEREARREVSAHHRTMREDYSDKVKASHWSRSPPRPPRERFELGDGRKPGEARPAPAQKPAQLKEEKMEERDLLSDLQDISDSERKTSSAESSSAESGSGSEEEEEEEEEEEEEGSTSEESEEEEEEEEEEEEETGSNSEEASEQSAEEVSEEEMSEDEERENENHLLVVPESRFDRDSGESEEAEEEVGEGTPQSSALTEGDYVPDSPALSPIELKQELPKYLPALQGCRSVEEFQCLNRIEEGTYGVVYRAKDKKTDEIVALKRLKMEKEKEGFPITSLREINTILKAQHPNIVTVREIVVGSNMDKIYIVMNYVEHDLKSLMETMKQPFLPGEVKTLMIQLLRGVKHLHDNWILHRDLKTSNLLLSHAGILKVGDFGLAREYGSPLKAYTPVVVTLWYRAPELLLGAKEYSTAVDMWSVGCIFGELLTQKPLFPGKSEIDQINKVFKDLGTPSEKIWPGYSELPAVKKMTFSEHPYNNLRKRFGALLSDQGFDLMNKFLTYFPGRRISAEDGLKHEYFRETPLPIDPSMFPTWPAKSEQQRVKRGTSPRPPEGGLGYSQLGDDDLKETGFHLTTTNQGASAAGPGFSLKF
Sequence of ALK tyrosine kinase receptor (Homo sapiens) (Q9UM73 19-1620 limits assumed): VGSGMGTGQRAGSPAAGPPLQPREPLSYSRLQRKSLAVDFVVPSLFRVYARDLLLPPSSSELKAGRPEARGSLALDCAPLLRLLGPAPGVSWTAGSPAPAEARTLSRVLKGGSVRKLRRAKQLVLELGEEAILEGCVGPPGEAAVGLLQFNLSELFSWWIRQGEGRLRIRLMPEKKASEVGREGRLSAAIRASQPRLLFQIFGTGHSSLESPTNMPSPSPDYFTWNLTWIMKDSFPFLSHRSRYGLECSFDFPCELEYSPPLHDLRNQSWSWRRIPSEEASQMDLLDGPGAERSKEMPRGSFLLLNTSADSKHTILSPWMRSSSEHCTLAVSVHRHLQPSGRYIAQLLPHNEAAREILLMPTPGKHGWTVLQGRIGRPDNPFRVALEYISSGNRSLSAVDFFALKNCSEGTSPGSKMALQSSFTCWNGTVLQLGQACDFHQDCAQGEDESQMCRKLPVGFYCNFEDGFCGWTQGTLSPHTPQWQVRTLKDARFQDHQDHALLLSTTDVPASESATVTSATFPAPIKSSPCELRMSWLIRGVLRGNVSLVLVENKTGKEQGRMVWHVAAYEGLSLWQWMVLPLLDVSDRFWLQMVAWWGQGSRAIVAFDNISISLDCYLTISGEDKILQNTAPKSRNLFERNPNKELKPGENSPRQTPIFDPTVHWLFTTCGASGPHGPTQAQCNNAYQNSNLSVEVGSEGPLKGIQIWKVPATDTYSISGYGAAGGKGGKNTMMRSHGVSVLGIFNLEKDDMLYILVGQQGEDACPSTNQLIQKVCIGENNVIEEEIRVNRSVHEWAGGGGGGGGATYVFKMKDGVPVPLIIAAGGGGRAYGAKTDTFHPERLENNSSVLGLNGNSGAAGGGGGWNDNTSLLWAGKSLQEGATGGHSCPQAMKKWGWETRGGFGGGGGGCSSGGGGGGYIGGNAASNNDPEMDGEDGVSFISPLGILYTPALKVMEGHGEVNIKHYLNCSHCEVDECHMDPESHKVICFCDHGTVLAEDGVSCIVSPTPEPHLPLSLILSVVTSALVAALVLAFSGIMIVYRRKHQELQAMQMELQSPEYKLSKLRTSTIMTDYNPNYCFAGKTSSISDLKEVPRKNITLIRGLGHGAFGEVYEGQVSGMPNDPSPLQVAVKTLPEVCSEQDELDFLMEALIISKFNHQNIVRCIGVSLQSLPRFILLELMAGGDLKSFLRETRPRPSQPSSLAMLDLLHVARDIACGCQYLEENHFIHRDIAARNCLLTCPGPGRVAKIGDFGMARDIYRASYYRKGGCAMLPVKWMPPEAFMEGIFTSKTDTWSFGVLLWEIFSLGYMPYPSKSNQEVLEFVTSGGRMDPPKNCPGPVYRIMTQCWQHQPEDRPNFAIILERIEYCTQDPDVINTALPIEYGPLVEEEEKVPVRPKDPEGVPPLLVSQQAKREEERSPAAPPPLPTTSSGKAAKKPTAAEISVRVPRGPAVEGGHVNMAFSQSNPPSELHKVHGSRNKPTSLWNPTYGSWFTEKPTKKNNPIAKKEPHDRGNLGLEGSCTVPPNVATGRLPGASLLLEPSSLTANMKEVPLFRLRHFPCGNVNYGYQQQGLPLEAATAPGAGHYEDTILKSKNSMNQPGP
Sequence of Serine/threonine-protein kinase LATS1 (O95835 whole entry): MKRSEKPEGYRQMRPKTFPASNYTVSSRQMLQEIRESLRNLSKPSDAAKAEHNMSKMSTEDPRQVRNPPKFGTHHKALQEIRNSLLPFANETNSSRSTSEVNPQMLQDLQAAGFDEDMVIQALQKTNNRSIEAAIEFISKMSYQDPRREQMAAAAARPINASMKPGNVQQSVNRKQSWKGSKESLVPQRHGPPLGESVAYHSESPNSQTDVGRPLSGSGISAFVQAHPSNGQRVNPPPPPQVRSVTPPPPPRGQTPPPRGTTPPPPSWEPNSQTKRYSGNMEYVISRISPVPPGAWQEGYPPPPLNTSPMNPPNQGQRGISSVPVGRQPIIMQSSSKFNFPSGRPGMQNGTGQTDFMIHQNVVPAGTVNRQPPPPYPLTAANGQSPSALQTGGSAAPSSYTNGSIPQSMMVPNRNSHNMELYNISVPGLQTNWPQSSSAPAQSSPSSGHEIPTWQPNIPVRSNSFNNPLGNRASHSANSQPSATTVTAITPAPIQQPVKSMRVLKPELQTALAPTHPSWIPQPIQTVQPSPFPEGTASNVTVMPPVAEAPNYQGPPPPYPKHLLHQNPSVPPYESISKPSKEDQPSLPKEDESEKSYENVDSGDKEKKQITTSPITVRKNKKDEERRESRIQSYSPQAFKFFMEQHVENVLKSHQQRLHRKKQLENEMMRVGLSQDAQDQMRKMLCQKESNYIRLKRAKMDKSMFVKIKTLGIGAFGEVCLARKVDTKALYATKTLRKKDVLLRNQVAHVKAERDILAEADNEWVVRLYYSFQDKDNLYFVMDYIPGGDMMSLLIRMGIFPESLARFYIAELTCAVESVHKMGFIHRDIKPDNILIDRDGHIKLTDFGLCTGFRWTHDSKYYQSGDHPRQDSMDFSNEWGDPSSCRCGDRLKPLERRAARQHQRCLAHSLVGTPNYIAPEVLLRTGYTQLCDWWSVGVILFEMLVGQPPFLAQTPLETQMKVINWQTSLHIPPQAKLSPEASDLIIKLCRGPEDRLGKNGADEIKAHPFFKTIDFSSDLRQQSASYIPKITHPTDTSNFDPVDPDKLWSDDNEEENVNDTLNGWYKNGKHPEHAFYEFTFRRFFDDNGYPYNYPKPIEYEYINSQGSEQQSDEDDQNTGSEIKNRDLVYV
Sequence of Serine/threonine-protein kinase PRP4 homolog (Q13523 whole entry): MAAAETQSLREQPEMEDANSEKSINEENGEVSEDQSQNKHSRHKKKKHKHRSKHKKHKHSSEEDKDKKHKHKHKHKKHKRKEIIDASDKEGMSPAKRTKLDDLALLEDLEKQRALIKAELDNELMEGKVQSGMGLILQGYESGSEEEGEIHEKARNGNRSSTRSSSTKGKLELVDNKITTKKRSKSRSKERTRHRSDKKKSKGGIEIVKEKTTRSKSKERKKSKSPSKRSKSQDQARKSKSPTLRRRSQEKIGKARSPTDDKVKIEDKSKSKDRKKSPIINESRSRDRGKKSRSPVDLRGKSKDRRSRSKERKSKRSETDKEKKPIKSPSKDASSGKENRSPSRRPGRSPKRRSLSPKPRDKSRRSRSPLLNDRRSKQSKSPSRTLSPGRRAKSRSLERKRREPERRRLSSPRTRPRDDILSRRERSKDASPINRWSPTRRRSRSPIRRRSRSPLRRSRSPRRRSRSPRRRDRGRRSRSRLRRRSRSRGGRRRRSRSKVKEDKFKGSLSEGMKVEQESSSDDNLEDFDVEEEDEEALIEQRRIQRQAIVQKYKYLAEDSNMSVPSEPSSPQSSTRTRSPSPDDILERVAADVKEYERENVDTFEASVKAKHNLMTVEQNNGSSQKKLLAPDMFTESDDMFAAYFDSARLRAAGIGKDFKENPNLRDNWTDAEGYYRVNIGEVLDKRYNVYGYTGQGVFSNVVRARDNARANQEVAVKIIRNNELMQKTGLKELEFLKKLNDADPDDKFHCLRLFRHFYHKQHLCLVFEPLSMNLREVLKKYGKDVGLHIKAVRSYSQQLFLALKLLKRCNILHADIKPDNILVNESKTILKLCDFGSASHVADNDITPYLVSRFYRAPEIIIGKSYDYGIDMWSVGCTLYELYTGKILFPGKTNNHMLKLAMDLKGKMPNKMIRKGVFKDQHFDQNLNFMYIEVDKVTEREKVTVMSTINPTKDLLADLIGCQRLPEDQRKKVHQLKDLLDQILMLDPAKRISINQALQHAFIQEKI

Compound: CCOc1cc(N2CCC(O)CC2)ccc1Nc1ncc2c(n1)N(C)c1ccccc1C(=O)N2C
- inhibition [1]: -6.5%
- inhibition [2]: 16.5%
- inhibition at 2 µM [3]: -2.1%
- inhibition [4]: -2%
- inhibition [5]: 49%
- inhibition [6]: 0.8%
- inhibition [7]: -1.9%
- Activity [8]: 29%
- IC50 [9]: > 50 µM
- inhibition (AMPK alpha1/alpha2): -0.7%
- inhibition [10]: 0.3%
- inhibition at 10 µM [11]: -10.7%
- IC50 [12]: > 50 µM
- inhibition at 2 µM [13]: 61.7%
- Activity (Lewis lung carcinoma): Active
- inhibition [14]: 0.9%
- IC50 [15]: > 50 µM
- IC50 [16]: > 50 µM

Reference: ChEMBL document CHEMBL5661979, “Pharmacological inhibition of BMK1 suppresses tumor growth through promyelocytic leukemia protein” (Cancer Cell, 2010)
